Each block holds one compound with its values, some of them ahead of it.
Legend:
[1] = Inhibition of DOX-TEG-TAM uptake in ER expressing Rtx6 cells; assay type: cell-based; conditions: human
In short: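 Rtx-6 cells in tamoxifen-free medium got 0.5 µM conjugate for 1 h with or without estradiol at various concentrations. Flow cytometry of anthracycline fluorescence: excitation 488 nm, emission 570–600 nm, 10000 cells. Mean fluorescence minus drug-free background.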

[2] = tested on: MDA-MB-435; experiment: Inhibition of DOX-TEG-TAM uptake in MDA-MB-435 cells; assay type: cell-based; conditions: human
In short: (§1)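 Competition read by flow cytometry. MDA-MB-435 cells adhered overnight, then given 0.5 µM anthracycline for 1 h with or without tamoxifen at various concentrations (up to 10 µM). Cells trypsinized and kept cold in serum-free, phenol red-free RPMI. Excitation 488 nm, emission 570–600 nm, 10000 cells. Mean fluorescence with drug-free background subtracted.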

[3] = Growth inhibition of ER expressing Rtx6 cells after 4 hrs; assay type: functional; conditions: Homo sapiens
[4] = tested on: MCF7; experiment: Drug uptake in ER expressing MCF7 cells; assay type: ADME, cell-based; conditions: human
In short: (§2)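 Cells adhered overnight at 450000 per well, then were exposed to 0.5 µM drug for 1 h (uptake also at 20 and 40 min). They were trypsinized, washed cold, and held on ice in serum-free, phenol red-free RPMI. Flow cytometry: excitation 488 nm, emission 570–600 nm, 10000 cells, mean fluorescence minus drug-free background. Settings were fixed per cell line.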

[5] = Drug uptake in MCF7/Adr cells at 500 nM; assay type: ADME, cell-based; conditions: human, nci/adr-res, 0.5 µM
In short: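 MCF-7/Adr cells in log phase (RPMI 1640, 10% FBS), plated 450000 cells/well and adhered overnight; exposed to 0.5 μM drug (from 100× DMSO/1% AcOH stock) for 20, 40, 60 min. Cells were trypsinized, quenched and resuspended in cold serum-free, phenol red free RPMI, then held on ice. Flow cytometry: ex 488 nm, em 570–600 nm, 10000 cells; mean fluorescence minus drug-free background.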

[6] = tested on: MDA-MB-435; experiment: Decrease in doxorubicin uptake in MDA-MB-435 cells at 10 uM after 1 hr relative to DOX-TEG-TAM; assay type: ADME, cell-based; set-up: scale not given: the % may be the effect or the level left; conditions: human, mda-mb-435, 1 h; in short: as §1
[7] = tested on: MDA-MB-435; experiment: Decrease in DOX-TEG-TAM uptake in MDA-MB-435 cells after 1 hr; assay type: ADME, cell-based; conditions: human, mda-mb-435, 1 h; in short: as §1
[8] = tested on: MDA-MB-435; experiment: Decrease DOX-TEG-TAM uptake in MDA-MB-435 cells at 10 uM after 1 hr relative to control; assay type: ADME, cell-based; set-up: scale not given: the % may be the effect or the level left; conditions: human, mda-mb-435, 1 h; in short: as §1
[9] = tested on: MDA-MB-435; experiment: Decrease doxorubicin-saliform uptake in MDA-MB-435 cells at 10 uM after 1 hr relative to DOX-TEG-TAM; assay type: ADME, cell-based; set-up: scale not given: the % may be the effect or the level left; conditions: human, mda-mb-435, 1 h; in short: as §1
[10] = tested on: MCF7; experiment: Drug uptake in MCF7 cells at 500 nM for 1 hr relative to MDA-MB-435 cells; assay type: ADME, cell-based; conditions: human, mcf7, 1 h, 0.5 µM; in short: as §2
[11] = molecular target: T1, Anti-estrogen binding site (AEBS) (Homo sapiens) (UniProt Q15125+Q9UBM7); experiment: Displacement of 0.05 nM [3H]tamoxifen from AEBS in MCF7 cell lysate relative to E/Z-4-hydroxytamoxifen; assay type: cell-free
In short: (§3)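 AEBS source: MCF-7 cell lysate (sonicated, 12000g supernatant, diluted to 2.0 mg/mL protein, pH 7.4 lysis buffer with molybdate and protease inhibitors). [3H]tamoxifen at 5, 0.5 or 0.05 nM, with 1000 nM estradiol to saturate ER, plus cold competitor; 18 h at 4 °C. Dextran-coated charcoal strip, scintillation counting. Binding expressed relative to E/Z-4-OHT from reduction of bound tritium; competitors in duplicate.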

[12] = molecular target: T1, Anti-estrogen binding site (AEBS) (Homo sapiens); experiment: Displacement of 0.5 nM [3H]tamoxifen from AEBS in MCF7 cell lysate relative to E/Z-4-hydroxytamoxifen; assay type: cell-free; in short: as §3
[13] = molecular target: T1, Anti-estrogen binding site (AEBS) (Homo sapiens); experiment: Displacement of 5 nM [3H]tamoxifen from AEBS in MCF7 cell lysate relative to E/Z-4-hydroxytamoxifen; assay type: cell-free; in short: as §3
[14] = molecular target: T1, Anti-estrogen binding site (AEBS) (Homo sapiens); experiment: Binding affinity at AEBS; assay type: protein-complex assay; in short: as §3
[15] = Drug uptake in ER expressing Rtx6 cells at 500 nM; assay type: ADME, cell-based; conditions: human, 0.5 µM; in short: as §2
[16] = tested on: MDA-MB-231 (Homo sapiens); experiment: Drug uptake in MDA-MB-231 cells at 500 nM for 1 hr relative to MDA-MB-435 cells; conditions: mda-mb-231, 1 h, 0.5 µM

- Activity [1]: Dose-dependent effect
- Activity [2]: Not Active
SMILES: C[C@]12CC[C@@H]3c4ccc(O)cc4CC[C@H]3[C@@H]1CC[C@@H]2O [ESTRADIOL]

- Relative Fluorescent Unit [4]: 16
- Relative Fluorescent Unit [5]: 1
SMILES: COc1cccc2c1C(=O)c1c(O)c3c(c(O)c1C2=O)C[C@@](O)(C(=O)CO)C[C@@H]3O[C@H]1C[C@H](NCNC(=O)c2ccccc2O)[C@H](O)[C@H](C)O1
- IC50 [3]: 61 nM

- Activity [6]: 8%
- Activity [7]: Dose-dependent effect
- Activity [8]: 47%
- Activity [9]: 6%
SMILES: CC/C(=C(\c1ccccc1)c1ccc(OCCN(C)C)cc1)c1ccccc1 [TAMOXIFEN]

- Relative Fluorescent Unit [4]: 25
- Drug uptake [10]: 25%
- Activity [11]: 70%
- Activity [12]: 72%
- Activity [13]: 48%
- Activity [14]: 60%
- Relative Fluorescent Unit [15]: 14
- Drug uptake [16]: 25%
SMILES: CC/C(=C(/c1ccc(O)cc1)c1ccc(OCCN(C)CCOCCOCCO/N=C/c2ccc(O)c(C(=O)NCN[C@H]3C[C@H](O[C@H]4C[C@](O)(C(=O)CO)Cc5c(O)c6c(c(O)c54)C(=O)c4c(OC)cccc4C6=O)O[C@@H](C)[C@H]3O)c2)cc1)c1ccccc1
- IC50 [3]: 67 nM
